# Calls of active or inactive are those of the source. The calls are words filed in the database; no cut-off is given here.
# What was measured:
# SNB-75 = assay: Growth inhibition of human SNB75 cells incubated for 48 hrs by sulforhodamine B assay; format: functional, cell-based
# [1] = target: Cyclin-dependent kinase 2/cyclin E1 (Homo sapiens) (UniProt P24864+P24941); assay: Inhibition of recombinant human N-terminal GST-tagged CDK2 (M1 to L298 residues)/Cyclin E1 (M1 to A395 residues) expressed in sf9 cells at 1 uM using RB-CTF as substrate by filter binding assay
# Method in brief: (§1)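 Single-point profiling at 1 μM in a 22-kinase panel, performed externally by ProQinase; activity read as residual percent of control.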
# UACC-257 = assay: Growth inhibition of human UACC257 cells incubated for 48 hrs by sulforhodamine B assay; format: functional, cell-based
# Method in brief: (§2)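 NCI-60 panel growth inhibition, run by the U.S. National Cancer Institute; GI50 values are means of two test series.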
# MDA-MB-435 = assay: Growth inhibition of human MDA-MB-435 cells incubated for 48 hrs by sulforhodamine B assay; format: functional, cell-based
# HCC 2998 = assay: Growth inhibition of human HCC2998 cells incubated for 48 hrs by sulforhodamine B assay; format: functional, cell-based
# IGROV-1 = assay: Growth inhibition of human IGROV1 cells incubated for 48 hrs by sulforhodamine B assay; format: functional, cell-based
# NCI-H460 = assay: Growth inhibition of human NCI-H460 cells incubated for 48 hrs by sulforhodamine B assay; format: functional, cell-based
# U-251 = assay: Growth inhibition of human U251 cells incubated for 48 hrs by sulforhodamine B assay; format: functional, cell-based; method in brief: as §2
# SF-539 = assay: Growth inhibition of human SF539 cells incubated for 48 hrs by sulforhodamine B assay; format: functional, cell-based
# [2] = target: CDK2/Cyclin A2 (Homo sapiens) (UniProt P24941+P20248); assay: Inhibition of recombinant human N-terminal GST-tagged CDK2 (M1 to L298 residues)/Cyclin A2 (M1 to L432 residues) expressed in baculovirus infected sf9 cells at 1 uM using Histone H1 as substrate by filter binding assay; method in brief: as §1
# [3] = target: Insulin-like growth factor 1 receptor (Homo sapiens, UniProt P08069); assay: Inhibition of IGF1R in human MCF7 cells assessed as reduction in Akt phosphorylation at Ser473 residue at 1 uM after 15 mins by immunoblot analysis; format: cell-based
# Method in brief: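 MCF7 exposed to 1 μM and harvested at 15 min, 30 min, 1, 4 and 6 h; lysates immunoblotted with p-Akt (S473) antibody.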
# HL-60(TB) = assay: Growth inhibition of human HL-60(TB) cells incubated for 48 hrs by sulforhodamine B assay; format: functional, cell-based
# NCI/ADR-RES = assay: Growth inhibition of human NCI/ADR-RES cells incubated for 48 hrs by sulforhodamine B assay; format: functional, cell-based
# SF-268 = assay: Growth inhibition of human SF268 cells incubated for 48 hrs by sulforhodamine B assay; format: functional, cell-based
# DU-145 = assay: Growth inhibition of human DU145 cells incubated for 48 hrs by sulforhodamine B assay; format: functional, cell-based
# [4] = target: Cyclin-dependent kinase 5/CDK5 activator 1 (Homo sapiens) (UniProt Q00535+Q15078); assay: Inhibition of recombinant human N-terminal GST-tagged CDK5 (M1 to P292 residues)/p35NCK (M1 to R307 residues) expressed in baculovirus infected sf9 cells at 1 uM using RB-CTF as substrate by filter binding assay; method in brief: as §1
# OVCAR-8 = assay: Growth inhibition of human OVCAR8 cells incubated for 48 hrs by sulforhodamine B assay; format: functional, cell-based
# NCI-H322M = assay: Growth inhibition of human NCI-H322M cells incubated for 48 hrs by sulforhodamine B assay; format: functional, cell-based
# [5] = target: Glycogen synthase kinase-3 beta (Homo sapiens, UniProt P49841); assay: Inhibition of human N-terminal GST/His6-tagged GSK3beta (M1 to T420 residues) expressed in baculovirus infected sf9 cells at 1 uM using RBER-IRStide as substrate by filter binding assay; method in brief: as §1
# HCT-116 = assay: Growth inhibition of human HCT116 cells incubated for 48 hrs by sulforhodamine B assay; format: functional, cell-based
# NCI-H23 = assay: Growth inhibition of human NCI-H23 cells incubated for 48 hrs by sulforhodamine B assay; format: functional, cell-based
# HOP-62 = assay: Growth inhibition of human HOP62 cells incubated for 48 hrs by sulforhodamine B assay; format: functional, cell-based
# 786-0 = assay: Growth inhibition of human 786-0 cells incubated for 48 hrs by sulforhodamine B assay; format: functional, cell-based
# [6] = target: Aurora kinase B (Homo sapiens) (UniProt Q96GD4); assay: Inhibition of human N-terminal GST/His6-tagged Aurora B (A2 to A344 residues) expressed in sf9 cells at 1 uM using tetra(LRRLSLG) as substrate by filter binding assay; method in brief: as §1
# SF-295 = assay: Growth inhibition of human SF295 cells incubated for 48 hrs by sulforhodamine B assay; format: functional, cell-based
# SK-MEL-5 = assay: Growth inhibition of human SK-MEL-5 cells incubated for 48 hrs by sulforhodamine B assay; format: functional, cell-based
# MCF7 = assay: Induction of apoptosis in human MCF7 cells assessed as PARP cleavage after 6 hrs by immunoblot analysis; format: functional, cell-based
# Method in brief: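 MCF7 in DMEM/10% FBS for 24 h, then treated 6 h; 0.1% DMSO as non-treated, Src inhibitor (10 μM) as positive control. Lysates (40 μg protein) on 10% SDS-PAGE, immunoblotted for PARP cleavage with ECL detection; β-actin loading control.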
# SNB-19 = assay: Growth inhibition of human SNB19 cells incubated for 48 hrs by sulforhodamine B assay; format: functional, cell-based
# [7] = target: Cyclin-dependent kinase 4/cyclin D1 (Homo sapiens) (UniProt P11802+P24385); assay: Inhibition of recombinant human N-terminal GST-tagged CDK4 (S4 to E303 residues)/Cyclin D1 (Q4 to I295 residues) expressed in sf9 cells at 1 uM using RB-CTF as substrate by filter binding assay; method in brief: as §1
# CCRF-CEM = assay: Growth inhibition of human CCRF-CEM cells incubated for 48 hrs by sulforhodamine B assay; format: functional, cell-based
# M14 = assay: Growth inhibition of human M14 cells incubated for 48 hrs by sulforhodamine B assay; format: functional, cell-based
# NCI-H226 = assay: Growth inhibition of human NCI-H226 cells incubated for 48 hrs by sulforhodamine B assay; format: functional, cell-based
# EKVX = assay: Growth inhibition of human EKVX cells incubated for 48 hrs by sulforhodamine B assay; format: functional, cell-based
# PC-3 = assay: Growth inhibition of human PC3 cells incubated for 48 hrs by sulforhodamine B assay; format: functional, cell-based
# ACHN = assay: Growth inhibition of human ACHN cells incubated for 48 hrs by sulforhodamine B assay; format: functional, cell-based
# Hs-578T = assay: Growth inhibition of human Hs 578T cells incubated for 48 hrs by sulforhodamine B assay; format: functional, cell-based
# SR = assay: Growth inhibition of human SR cells incubated for 48 hrs by sulforhodamine B assay; format: functional, cell-based; method in brief: as §2
# TK-10 = assay: Growth inhibition of human TK10 cells incubated for 48 hrs by sulforhodamine B assay; format: functional, cell-based; method in brief: as §2
# K562 = assay: Growth inhibition of human K562 cells incubated for 48 hrs by sulforhodamine B assay; format: functional, cell-based
# UACC-62 = assay: Growth inhibition of human UACC62 cells incubated for 48 hrs by sulforhodamine B assay; format: functional, cell-based; method in brief: as §2
# Chain of Insulin-like growth factor 1 receptor (P08069 31-736 limits assumed): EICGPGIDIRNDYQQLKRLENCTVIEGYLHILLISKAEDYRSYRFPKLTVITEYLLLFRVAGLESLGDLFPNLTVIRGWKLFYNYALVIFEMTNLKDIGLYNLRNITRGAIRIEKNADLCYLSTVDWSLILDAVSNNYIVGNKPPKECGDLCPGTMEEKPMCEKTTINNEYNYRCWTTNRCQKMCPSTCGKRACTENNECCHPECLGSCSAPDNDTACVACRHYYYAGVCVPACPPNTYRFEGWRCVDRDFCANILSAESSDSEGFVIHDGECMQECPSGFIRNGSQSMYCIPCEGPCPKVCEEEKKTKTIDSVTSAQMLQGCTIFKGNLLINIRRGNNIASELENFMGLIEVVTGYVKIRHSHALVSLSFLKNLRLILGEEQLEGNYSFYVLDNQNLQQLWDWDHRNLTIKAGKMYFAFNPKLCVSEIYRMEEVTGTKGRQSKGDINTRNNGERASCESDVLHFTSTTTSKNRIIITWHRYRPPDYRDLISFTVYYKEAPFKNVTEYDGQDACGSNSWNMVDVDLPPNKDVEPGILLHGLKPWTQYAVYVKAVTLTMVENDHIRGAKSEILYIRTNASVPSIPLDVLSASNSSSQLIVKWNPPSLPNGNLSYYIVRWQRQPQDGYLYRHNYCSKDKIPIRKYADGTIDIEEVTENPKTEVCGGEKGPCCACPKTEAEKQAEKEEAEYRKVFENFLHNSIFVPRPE
# Chain of Insulin-like growth factor 1 receptor (P08069 741-1367 limits assumed): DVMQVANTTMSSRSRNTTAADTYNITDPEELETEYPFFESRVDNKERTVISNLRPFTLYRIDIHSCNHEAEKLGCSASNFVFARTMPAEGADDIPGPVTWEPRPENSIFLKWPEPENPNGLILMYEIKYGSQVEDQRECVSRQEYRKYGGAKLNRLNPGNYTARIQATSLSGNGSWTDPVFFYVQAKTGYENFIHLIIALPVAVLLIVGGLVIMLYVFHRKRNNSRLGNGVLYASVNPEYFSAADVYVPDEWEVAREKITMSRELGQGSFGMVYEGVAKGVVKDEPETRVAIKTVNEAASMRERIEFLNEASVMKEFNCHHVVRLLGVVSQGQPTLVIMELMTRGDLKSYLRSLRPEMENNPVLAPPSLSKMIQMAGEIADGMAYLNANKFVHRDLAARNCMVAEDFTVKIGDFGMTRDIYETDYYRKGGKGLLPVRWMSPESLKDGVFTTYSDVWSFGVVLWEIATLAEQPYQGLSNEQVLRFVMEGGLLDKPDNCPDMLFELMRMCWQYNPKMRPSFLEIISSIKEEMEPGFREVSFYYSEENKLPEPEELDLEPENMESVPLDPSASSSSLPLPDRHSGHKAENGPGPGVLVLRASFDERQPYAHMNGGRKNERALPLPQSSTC
# Chain of Aurora kinase B (Homo sapiens) (Q96GD4 whole entry, the tested form may be a part): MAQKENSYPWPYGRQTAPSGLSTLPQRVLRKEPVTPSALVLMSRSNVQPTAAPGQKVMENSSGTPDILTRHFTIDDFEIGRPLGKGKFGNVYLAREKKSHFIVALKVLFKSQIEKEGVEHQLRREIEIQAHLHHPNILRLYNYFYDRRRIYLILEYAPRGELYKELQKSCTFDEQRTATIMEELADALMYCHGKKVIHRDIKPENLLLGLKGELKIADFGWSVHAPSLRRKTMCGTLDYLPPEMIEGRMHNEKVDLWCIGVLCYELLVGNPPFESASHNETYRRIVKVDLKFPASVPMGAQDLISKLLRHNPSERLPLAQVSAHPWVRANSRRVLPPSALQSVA
# Chain of Glycogen synthase kinase-3 beta (P49841 whole entry, looked up, the tested form may be a part): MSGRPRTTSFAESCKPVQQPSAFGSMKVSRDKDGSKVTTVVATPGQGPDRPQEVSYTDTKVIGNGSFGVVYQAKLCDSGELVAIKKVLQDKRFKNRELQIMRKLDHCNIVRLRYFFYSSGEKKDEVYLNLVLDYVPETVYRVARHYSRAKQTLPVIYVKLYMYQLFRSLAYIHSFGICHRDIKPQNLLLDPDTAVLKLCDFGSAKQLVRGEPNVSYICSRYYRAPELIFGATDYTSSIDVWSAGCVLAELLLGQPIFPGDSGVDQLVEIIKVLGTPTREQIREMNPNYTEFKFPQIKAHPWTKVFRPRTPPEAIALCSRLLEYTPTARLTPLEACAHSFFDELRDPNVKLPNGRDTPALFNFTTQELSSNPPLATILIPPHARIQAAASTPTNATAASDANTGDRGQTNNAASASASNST
# Chain of Cyclin-dependent kinase 5/CDK5 activator 1 (Homo sapiens) (Q00535 whole entry, the tested form may be a part): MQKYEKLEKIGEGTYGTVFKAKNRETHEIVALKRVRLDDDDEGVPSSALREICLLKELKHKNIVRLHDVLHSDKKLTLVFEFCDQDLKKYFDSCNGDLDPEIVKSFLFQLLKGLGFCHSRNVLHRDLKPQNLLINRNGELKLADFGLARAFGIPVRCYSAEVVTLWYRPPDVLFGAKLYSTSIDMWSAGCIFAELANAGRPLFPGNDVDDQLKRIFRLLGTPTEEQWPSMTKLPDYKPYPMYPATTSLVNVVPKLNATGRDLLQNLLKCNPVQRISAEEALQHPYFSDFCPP
# Chain of Cyclin-dependent kinase 5/CDK5 activator 1 (Homo sapiens) (Q15078 99-307 partner limits assumed): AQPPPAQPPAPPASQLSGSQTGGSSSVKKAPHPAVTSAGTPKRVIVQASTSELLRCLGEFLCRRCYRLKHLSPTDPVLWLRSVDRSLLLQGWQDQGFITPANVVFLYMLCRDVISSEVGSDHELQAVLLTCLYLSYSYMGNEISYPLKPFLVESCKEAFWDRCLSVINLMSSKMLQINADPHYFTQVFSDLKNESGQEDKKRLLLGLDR
structure (smiles),measurement,setting,value
CN1CCN(CCO/N=C2/C(=C3/C(=O)Nc4ccccc43)Nc3ccccc32)CC1,growth inhibition (GI),SNB-75,Active
same,inhibition,[1],inactive
same,growth inhibition (GI),UACC-257,Active
same,growth inhibition (GI),MDA-MB-435,Active
same,growth inhibition (GI),HCC 2998,Active
same,growth inhibition (GI),IGROV-1,Active
same,growth inhibition (GI),NCI-H460,Active
same,growth inhibition (GI),U-251,Active
same,growth inhibition (GI),SF-539,Active
same,inhibition,[2],inactive
same,inhibition,[3],Active
same,growth inhibition (GI),HL-60(TB),Active
same,growth inhibition (GI),NCI/ADR-RES,Active
same,growth inhibition (GI),SF-268,Active
same,growth inhibition (GI),DU-145,Active
same,inhibition,[4],inactive
same,growth inhibition (GI),OVCAR-8,Active
same,growth inhibition (GI),NCI-H322M,Active
same,inhibition,[5],inactive
same,growth inhibition (GI),HCT-116,Active
same,growth inhibition (GI),NCI-H23,Active
same,growth inhibition (GI),HOP-62,Active
same,growth inhibition (GI),786-0,Active
same,inhibition,[6],inactive
same,growth inhibition (GI),SF-295,Active
same,growth inhibition (GI),SK-MEL-5,Active
same,Activity,MCF7,Active
same,growth inhibition (GI),SNB-19,Active
same,inhibition,[7],inactive
same,growth inhibition (GI),CCRF-CEM,Active
same,growth inhibition (GI),M14,Active
same,growth inhibition (GI),NCI-H226,Active
same,growth inhibition (GI),EKVX,Active
same,growth inhibition (GI),PC-3,Active
same,growth inhibition (GI),ACHN,Active
same,growth inhibition (GI),Hs-578T,Active
same,growth inhibition (GI),SR,Active
same,growth inhibition (GI),TK-10,Active
same,growth inhibition (GI),K562,Active
same,growth inhibition (GI),UACC-62,Active

# From ChEMBL document CHEMBL4014343 (J Med Chem, 2017)
